Tests used:
Set-up in all cases: scale not given: the % may be the effect or the level left
Rattus norvegicus [1] = species: Rattus norvegicus; assay: Reduction in triglyceride level in CFE rat […] in serum at 0.005% of diet treated through diet for 6 days relative to control; assay type: functional
Rattus norvegicus [2] = species: Rattus norvegicus; assay: Reduction in sterol level in CFE rat […] in serum at 0.005% of diet treated through diet for 6 days relative to control; assay type: functional
Rattus norvegicus [3] = species: Rattus norvegicus; assay: Reduction in sterol level in CFE rat […] in serum at 0.3% of diet treated through diet for 6 days relative to control; assay type: functional
Rattus norvegicus [4] = species: Rattus norvegicus; assay: Reduction in triglyceride level in CFE rat […] in serum at 0.3% of diet treated through diet for 6 days relative to control; assay type: functional
Rattus norvegicus [5] = species: Rattus norvegicus; assay: Reduction in triglyceride level in CFE rat […] in serum at 0.1% of diet treated through diet for 6 days relative to control; assay type: functional
Outline: (§1)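 Compound dissolved in methanol-chloroform (1:3 v/v), mixed into ground rat chow at 0.1, 0.05 or 0.025% (w/w), and solvent evaporated; controls received solvent-treated chow. Rats fed ad libitum with water for 6 days, then killed fed and bled. Serum sterols and triglycerides measured by autoanalyzer. Values given as percent of control, mean ± SE; significance by Student's t test.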

Rattus norvegicus [6] = species: Rattus norvegicus; assay: Reduction in sterol level in CFE rat […] at 0.025% of diet treated through diet for 6 days relative to control; assay type: functional, Serum; outline: as §1
Rattus norvegicus [7] = species: Rattus norvegicus; assay: Reduction in triglyceride level in CFE rat […] at 0.025% of diet treated through diet for 6 days relative to control; assay type: functional, Serum; outline: as §1
Rattus norvegicus [8] = species: Rattus norvegicus; assay: Reduction in sterol level in CFE rat […] in serum at 0.05% of diet treated through diet for 6 days relative to control; assay type: functional; outline: as §1
Rattus norvegicus [9] = species: Rattus norvegicus; assay: Reduction in sterol level in CFE rat […] in serum at 0.1% of diet treated through diet for 6 days relative to control; assay type: functional; outline: as §1
Rattus norvegicus [10] = species: Rattus norvegicus; assay: Reduction in triglyceride level in CFE rat […] in serum at 0.05% of diet treated through diet for 6 days relative to control; assay type: functional; outline: as §1

| Structure (SMILES) | Activity (Rattus norvegicus [1]) [%] | Activity (Rattus norvegicus [2]) [%] | Activity (Rattus norvegicus [3]) [%] | Activity (Rattus norvegicus [4]) [%] | Activity (Rattus norvegicus [5]) [%] | Activity (Rattus norvegicus [6]) [%] | Activity (Rattus norvegicus [7]) [%] | Activity (Rattus norvegicus [8]) [%] | Activity (Rattus norvegicus [9]) [%] | Activity (Rattus norvegicus [10]) [%] |
| --- | --- | --- | --- | --- | --- | --- | --- | --- | --- | --- |
| FC(F)(F)c1ccc(-c2ccc(OCCN3CCCC3)cc2)cc1 [BOXIDINE] | 55 | 60 |  |  |  |  |  |  |  |  |
| CCOC(=O)C(C)(C)Oc1ccc(Cl)cc1 [CLOFIBRATE] |  |  | 81 | 42 |  |  |  |  |  |  |
| CCCCCCCCCCCC(C)(C)Oc1ccc(C(=O)O)cc1 |  |  |  |  | 63 | 90 | 74 | 88 | 83 | 80 |
| CCCCCCCCCCCCC(CCC)Oc1ccc(C(=O)O)cc1 (centres undefined) |  |  |  |  | 53 | 78 | 70 | 76 | 74 | 62 |
| CCS(=O)(=O)CCCCCCCCCCCCCCCCOc1ccc(C(=O)O)cc1 |  |  |  |  | 60 | 90 | 70 | 83 | 89 | 61 |
| COC(=O)c1ccc(OCCCCCCCCCCCSC#N)cc1 |  |  |  |  | 145 | 102 | 80 | 102 | 160 | 94 |
| CCCCCCCCCCCC(Cl)CCOc1ccc(C(=O)O)cc1 (centres undefined) |  |  |  |  | 47 | 72 | 59 | 69 | 60 | 53 |
| COC(=O)c1ccc(OCCCCCCCCCCCCl)cc1 |  |  |  |  | 41 | 110 | 94 | 108 | 102 | 81 |
| COC(=O)c1ccc(OCCCCCCCCCCCSCc2ccccc2)cc1 |  |  |  |  | 58 | 91 | 64 | 85 | 87 | 49 |
| CCCCCCCC/C=C/CCCCCCCCOc1ccc(C(=O)OC)cc1 |  |  |  |  | 46 | 102 | 73 | 102 | 104 | 86 |
| CCCCCCCCCCCCCC#CCOc1ccc(C(=O)OC)cc1 |  |  |  |  | 57 | 89 | 78 | 83 | 89 | 66 |
| CC(C)=CCC/C(C)=C/CC/C(C)=C/COc1ccc(C(=O)O)cc1 |  |  |  |  | 133 | 108 | 131 | 102 | 87 | 111 |
| CCCCCCCCCCC/C(CCOc1ccc(C(=O)OC)cc1)=N/O |  |  |  |  | 32 | 74 | 53 | 67 | 64 | 43 |
| CCCCCCCCCCCCCC(CC)Oc1ccc(C(=O)O)cc1 (centres undefined) |  |  |  |  | 75 | 82 | 83 | 86 | 85 | 78 |
| CC(C)CCCC(C)CCCC(C)CCOc1ccc(C(=O)O)cc1 (centres undefined) |  |  |  |  | 26 | 81 | 72 | 73 | 87 | 72 |
| O=C(O)c1ccc(OCCCCCCCCCCCCCCCS)cc1 |  |  |  |  | 40 | 100 | 56 | 81 | 82 | 42 |

| Structure (SMILES) | Activity (Rattus norvegicus [1]) [%] | Activity (Rattus norvegicus [2]) [%] | Activity (Rattus norvegicus [3]) [%] | Activity (Rattus norvegicus [4]) [%] | Activity (Rattus norvegicus [5]) [%] | Activity (Rattus norvegicus [6]) [%] | Activity (Rattus norvegicus [7]) [%] | Activity (Rattus norvegicus [8]) [%] | Activity (Rattus norvegicus [9]) [%] | Activity (Rattus norvegicus [10]) [%] |
| --- | --- | --- | --- | --- | --- | --- | --- | --- | --- | --- |
| CCCSCCCCCCCCCCCOc1ccc(C(=O)O)cc1 |  |  |  |  | 42 | 96 | 61 | 94 | 86 | 43 |
| CCCCCCCCCCCCCC#CCOc1ccc(C(=O)O)cc1 |  |  |  |  | 75 | 98 | 96 | 88 | 82 | 65 |
| CCCCCCCCCCCCCCCCOc1ccc(C(=O)OC2CCN(C)CC2)cc1 |  |  |  |  | 117 | 85 | 100 | 87 | 96 | 110 |
| CCSCCCCCCCCCCCOc1ccc(C(=O)O)cc1 |  |  |  |  | 48 | 74 | 60 | 70 | 76 | 56 |
| O=C(O)c1ccc(OC(=O)C2C3CC4CC(C3)CC2C4)cc1 (centres undefined) |  |  |  |  | 113 | 93 | 90 | 99 | 92 | 101 |
| CCCCCCCCCCCCC/C=C\COc1ccc(C(=O)O)cc1 |  |  |  |  | 60 | 95 | 88 | 87 | 90 | 79 |
| CCCCCCCCCCCCCCCC(C)(C)Oc1ccc(C(=O)O)cc1 |  |  |  |  | 100 | 101 | 103 | 112 | 96 | 111 |
| CCCCCCCCCC/C=C/CCCOc1ccc(C(=O)O)cc1 |  |  |  |  | 92 | 92 | 72 | 92 | 79 | 76 |
| O=C(O)CCCCCCCCCCOc1ccc(C(=O)O)cc1 |  |  |  |  | 100 | 96 | 118 | 100 | 94 | 135 |
| COC(=O)c1ccc(OCC2(C34CC5CC(CC(C5)C3)C4)SCCS2)cc1 |  |  |  |  | 112 | 94 | 94 | 89 | 93 | 83 |
| COC(=O)c1ccc(OCCCCCCCCCCCOS(C)(=O)=O)cc1 |  |  |  |  | 72 | 105 | 79 | 105 | 91 | 81 |
| CCCCCCCCCCC/C=C/CCCOc1ccc(C(=O)O)cc1 |  |  |  |  | 59 | 75 | 76 | 67 | 69 | 76 |
| O=C(O)c1ccc(OCCCCCCCCCCCO)cc1 |  |  |  |  | 81 | 91 | 83 | 106 | 113 | 93 |
| CCCCCCCCCCCC(O)CCOc1ccc(C(=O)O)cc1 (centres undefined) |  |  |  |  | 53 | 105 | 69 | 112 | 116 | 60 |
| O=C(O)c1ccc(OC2C3CC4CC(C3)CC2C4)cc1 (centres undefined) |  |  |  |  | 88 | 88 | 79 | 92 | 96 | 82 |
| C=CCCCCCCCCCOc1ccc(C(=O)O)cc1 |  |  |  |  | 60 | 100 | 82 | 99 | 86 | 81 |
